{"source": "paper PMC3270411", "about": "(Chemistry & biology, 2012)", "key": {"[1]": {"test_system": "c-Jun phosphorylation (pSer73) in HeLa cells", "assay": "LanthaScreen TR-FRET c-Jun phosphorylation assay in HeLa cells", "assay_type": "cell-based", "details": "read-out: p-c-Jun EC50 (nM) Hela; Hela cells, TNF-α stimulation, TR-FRET", "outline": "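HeLa cells stably expressing GFP-c-Jun(1–79), 10,000/well in Opti-MEM with 0.5% charcoal/dextran-treated FBS, 25 mM Hepes pH 7.3, no phenol red; overnight. Pretreated 90 min with compound, then 30 min with 5 ng/ml TNF-α. Lysed in buffer containing 2 nM terbium anti-c-Jun pSer73 antibody; 60 min equilibration at room temperature. TR-FRET: excitation 340 nm, ratio Em 520/Em 490.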"}, "[2]": {"test_system": "c-Jun phosphorylation (phospho Ser73) in A375 cells", "assay_type": "cell-based", "details": "read-out: p-c-Jun EC50 (nM) A375; A375 cells, anisomycin stimulation, microscopy"}, "[3]": {"test_system": "c-Jun phosphorylation in HeLa and A375 cells", "assay": "cellular c-Jun phosphorylation, statements for both assay formats", "assay_type": "cell-based", "details": "tested in parallel in HeLa and A375 formats"}, "JNK1/2/3 [4]": {"test_system": "JNK1/2/3", "assay": "KinomeScan 400-kinase panel profiling", "assay_type": "binding", "details": "10 μM"}, "JNK1/2/3 [5]": {"molecular_target": "JNK1/2/3", "assay": "Z'-lyte JNK kinase assays, statements for JNK1/2/3 together", "assay_type": "biochemical"}, "JNK1": {"molecular_target": "JNK1 (Homo sapiens, UniProt P45983)", "sequence (P45983 26-321 limits assumed)": "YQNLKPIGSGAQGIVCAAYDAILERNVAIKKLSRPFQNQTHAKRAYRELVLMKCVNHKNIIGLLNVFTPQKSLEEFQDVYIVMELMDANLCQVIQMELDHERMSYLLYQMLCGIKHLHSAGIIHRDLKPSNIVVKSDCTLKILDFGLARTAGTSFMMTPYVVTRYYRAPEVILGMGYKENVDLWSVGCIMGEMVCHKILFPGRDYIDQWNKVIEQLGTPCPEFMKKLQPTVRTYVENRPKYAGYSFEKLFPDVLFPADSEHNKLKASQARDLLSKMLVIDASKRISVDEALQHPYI", "assay": "intact protein and peptide mass spectrometry of inhibitor-labeled JNK1", "assay_type": "binding", "details": "recombinant JNK1, 5-fold excess of compound; Cys 116"}, "MAPK8 (JNK1)": {"molecular_target": "MAPK8 (JNK1) (Homo sapiens, UniProt P45983)", "sequence (P45983 whole entry)": "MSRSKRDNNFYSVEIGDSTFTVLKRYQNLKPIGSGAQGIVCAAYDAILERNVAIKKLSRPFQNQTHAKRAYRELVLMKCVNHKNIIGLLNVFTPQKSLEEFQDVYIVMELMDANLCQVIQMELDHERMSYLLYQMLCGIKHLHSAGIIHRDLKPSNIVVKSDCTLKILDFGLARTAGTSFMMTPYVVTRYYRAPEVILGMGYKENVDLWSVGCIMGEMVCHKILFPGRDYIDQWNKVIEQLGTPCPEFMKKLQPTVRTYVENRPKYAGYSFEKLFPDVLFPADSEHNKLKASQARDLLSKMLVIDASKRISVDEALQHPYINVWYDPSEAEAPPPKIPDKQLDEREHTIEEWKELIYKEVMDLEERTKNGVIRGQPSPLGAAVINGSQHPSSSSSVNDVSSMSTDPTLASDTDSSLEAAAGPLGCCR", "assay": "Z'-lyte JNK1 kinase assay", "assay_type": "biochemical", "details": "relative to JNK-IN-2"}, "JNK": {"test_system": "JNK", "assay": "pulse-chase ATP-biotin binding kinetics assay in A375 cells", "assay_type": "cell-based", "details": "1μM compound, protection from ATP-biotin labeling", "outline": "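A375 cells treated with 1 μM test compound for 1–5 h, then washed three times in PBS. Lysed in NP-40/CHAPS buffer for 30 min at 4°C, cleared, and gel-filtered into HEPES kinase buffer (about 5–15 mg/ml protein). Lysate labelled with 5 μM ATP-biotin probe for 1 h, reduced with DTT, alkylated with iodoacetamide, and pulled down on streptavidin for 2 h. Read-out: SDS-PAGE and JNK immunoblot.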"}, "JNK3": {"molecular_target": "JNK3 (Homo sapiens, UniProt P53779)", "sequence (P53779 whole entry)": "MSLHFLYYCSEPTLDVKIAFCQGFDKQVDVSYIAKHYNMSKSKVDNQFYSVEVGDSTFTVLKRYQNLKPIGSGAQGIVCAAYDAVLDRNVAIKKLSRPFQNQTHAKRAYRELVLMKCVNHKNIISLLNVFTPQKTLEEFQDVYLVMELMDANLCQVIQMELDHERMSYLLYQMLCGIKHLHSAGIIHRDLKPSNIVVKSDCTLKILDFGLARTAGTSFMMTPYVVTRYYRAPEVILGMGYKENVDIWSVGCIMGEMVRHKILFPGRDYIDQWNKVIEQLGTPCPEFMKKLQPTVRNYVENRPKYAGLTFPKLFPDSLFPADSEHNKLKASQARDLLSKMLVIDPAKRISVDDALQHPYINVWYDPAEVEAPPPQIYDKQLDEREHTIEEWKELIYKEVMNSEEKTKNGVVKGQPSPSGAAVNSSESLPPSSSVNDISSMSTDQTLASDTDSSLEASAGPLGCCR", "assay": "in vitro covalent binding kinetics with purified JNK3", "details": "27 molar excess of compound", "outline": "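Purified JNK3 incubated with 1 μM test compound for varying times, then ATP-biotin probe 5 μM for 10 min. Protein denatured with an equal volume of 8 M urea and gel-filtered. Biotinylated protein captured on streptavidin beads for 2 h, washed, boiled 10 min at 95°C, run on SDS-PAGE and immunoblotted for JNK.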"}}}
{"smiles": "N#CC(c1ccnc(NCCc2cccnc2)n1)c1nc2ccccc2s1", "note": "(stereo not drawn) [AS601245, reference compound]", "values": [{"measurement": "EC50", "setting": "[1]", "result": 2020, "unit": "nM"}, {"measurement": "EC50", "setting": "[2]", "result": 2400, "unit": "nM"}, {"measurement": "IC50s for inhibition of c-Jun phosphorylation in both assay formats", "setting": "[3]", "result": "micromolar range"}]}
{"smiles": "Cc1ccc(NC(=O)c2ccc(NC(=O)/C=C/CN(C)C)cc2)cc1Nc1nccc(-c2cccnc2)n1", "note": "[JNK-IN-1]", "values": [{"measurement": "binding to JNK1/2/3 in kinase selectivity profiling", "setting": "JNK1/2/3 [4]", "result": "significant binding"}, {"measurement": "IC50 for inhibition of JNK kinase activity", "setting": "JNK1/2/3 [5]; Z'-lyte assay format", "result": "single digit micromolar"}]}
{"smiles": "CN(C)C/C=C/C(=O)Nc1ccc(C(=O)Nc2cccc(Nc3nccc(-c4cccnc4)n3)c2)cc1", "note": "[JNK-IN-2]", "values": [{"measurement": "EC50", "setting": "[1]", "result": 704, "unit": "nM"}, {"measurement": "EC50", "setting": "[2]", "result": 2400, "unit": "nM"}, {"measurement": "covalent modification of JNK1 (mass spectrometry)", "setting": "JNK1", "result": "covalent addition of one molecule"}, {"measurement": "IC50", "setting": "JNK1/2/3 [5]; read-out: IC50 for inhibition of JNK kinase activity, Z'-lyte assay format", "result": "~1000", "unit": "nM"}]}
{"smiles": "CN(C)C/C=C/C(=O)NCc1ccc(C(=O)Nc2cccc(Nc3nccc(-c4cccnc4)n3)c2)cc1", "note": "[JNK-IN-4]", "values": [{"measurement": "fold increase in biochemical IC50 against JNK1", "setting": "MAPK8 (JNK1)", "result": 3, "unit": "fold"}]}
{"smiles": "C=CC(=O)Nc1cccc(C(=O)Nc2ccc(Nc3nccc(-c4cccnc4)n3)cc2)c1", "note": "[JNK-IN-5]", "values": [{"measurement": "EC50", "setting": "[1]", "result": 118, "unit": "nM"}, {"measurement": "EC50", "setting": "[2]", "result": 32, "unit": "nM"}, {"measurement": "incubation time required to modify JNK to background levels", "setting": "JNK", "result": "Three"}, {"measurement": "time to completely label JNK3", "setting": "JNK3", "result": 45, "unit": "min"}, {"measurement": "fold lower IC50 against JNK1, 2 and 3", "setting": "JNK1/2/3 [5]; compared with JNK-IN-2", "result": 500, "unit": "fold"}]}
{"smiles": "Cc1ccc(C(=O)Nc2ccc(Nc3nccc(-c4cccnc4)n3)cc2)cc1NC(=O)/C=C/CN(C)C", "note": "[JNK-IN-10]", "values": [{"measurement": "EC50", "setting": "[1]", "result": 173, "unit": "nM"}, {"measurement": "EC50", "setting": "[2]", "result": 141, "unit": "nM"}]}
{"smiles": "Oc1c2ccccc2c2c3c(cccc13)N=N2", "note": "[SP-600125]", "values": [{"measurement": "IC50s for inhibition of c-Jun phosphorylation in both assay formats", "setting": "[3]", "result": "micromolar range"}]}
